Screens as filed in PubChem.
NPY-Y1 antag = NPY-Y1 (human) receptor antagonism | P25929 | HEK293-CNG Y1 cells, membrane potential fluorescence; NPY at EC95, then isoproterenol | inhibition, % at 3.6 µM | hit rate 1% among 200,000;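 active = inhibition above the campaign mean inhibition of all tested compounds plus 3 SD, cut at about 20% in these data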;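 also: 0% = DMSO wells given NPY plus isoproterenol and 100% = isoproterenol alone without NPY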
Target sequence (P25929 whole entry, looked up): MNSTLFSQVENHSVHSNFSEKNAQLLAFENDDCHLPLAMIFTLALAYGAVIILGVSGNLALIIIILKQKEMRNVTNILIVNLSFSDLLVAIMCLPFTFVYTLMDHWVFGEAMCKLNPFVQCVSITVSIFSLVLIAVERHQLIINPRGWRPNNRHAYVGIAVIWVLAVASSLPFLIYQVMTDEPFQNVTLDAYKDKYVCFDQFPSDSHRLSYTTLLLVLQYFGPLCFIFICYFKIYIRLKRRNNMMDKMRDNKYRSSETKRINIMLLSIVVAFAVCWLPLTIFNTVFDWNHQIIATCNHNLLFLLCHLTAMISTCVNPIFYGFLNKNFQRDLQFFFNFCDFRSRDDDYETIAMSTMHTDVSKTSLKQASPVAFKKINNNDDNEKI
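Assay system: HEK293 Y1/CNG channel cell line; Doses: single compound dose of 3.6 µM, 0.4% DMSO; Timing: dye 3 h, compound 60 min room temperature, stimulation 45 min; Technique: Membrane-potential fluorescent dye readout; Measure: % inhibition of NPY effect.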
NPY Y2 blocker = NPY-Y2 (human) receptor antagonism | P49146 | NPY-Y2 expressing cells, antagonist mode | inhibition, % at 2.7 µM | hit rate 0.99% among 140,000 | AID 793;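 also: 0% = vehicle with agonist challenge and 100% = reference antagonist with challenge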
NPY1 pot ag = human NPY-Y1 potentiation or agonism, primary screen; P25929; NPY-Y1 expressing cells, potentiator/agonist activation; activation, % at 3.6 µM; hit rate 0.37% among 220,000; AID 1304; in the data active = activation above about 33%, passing the limit was not always enough;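 also: cells stimulated with NPY at EC10 then isoproterenol at EC100; 0% = low agonist plus stimulus and 100% = saturating agonist plus stimulus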
NPY-Y2 PAM-ag = potentiators or agonists of human neuropeptide Y receptor Y2; P49146; cells expressing NPY-Y2, potentiator/agonist read-out; activation, % at 3.6 µM; hit rate 0.45% among 220,000; AID 1359; in the data active = activation above about 27%;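 also: cells stimulated with NPY near EC25 plus isoproterenol at EC100; 0% = vehicle plus submaximal agonist and 100% = vehicle plus saturating agonist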
EP2 antag = blocks the human prostaglandin E2 receptor EP2; P43116; C6 glioma cells expressing human EP2, cAMP TR-FRET; cells stimulated with saturating PGE2; inhibition, % at 25 µM; hit rate 0.52% among 260,000; AID 1422;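 active = percent inhibition above 40 after rounding to a whole number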;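 also: rat C6 glioma host cells with rolipram phosphodiesterase inhibitor present; the protocol text gives 20 µM as final concentration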
EP2 modulator = modulators of human EP2 prostaglandin E2 receptor | hit rate 0.83% among 260,000 | P43116 | EP2-expressing cells, cAMP HTRF FRET, PGE2 co-stimulation | induction, % at 25 µM;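 active = compounds whose cAMP rise, as percent of the full-agonist control response, exceeds 60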;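 also: rat C6 glioma line stably carrying human EP2 under a CMV promoter; the protocol text gives 20 µM as final concentration; 100% = response of wells given 1 µM PGE2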
NPY1 antag conf = confirmation of human neuropeptide Y receptor Y1 antagonists | hit rate 21% among 1,200 | shares compounds with NPY-Y1 antag | inhibition, % at 3.6 µM | HEK293-CNG NPY-Y1, membrane potential fluorescence, cAMP; NPY challenge against isoproterenol-raised cAMP | AID 1254; in the data active = inhibition above about 20%;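 also: 0% = vehicle with agonist plus stimulus and 100% = stimulus alone without agonist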
NPY-Y2 antag ct = antagonizes human NPY-Y2, counter-screen to NPY-Y1 antagonists; shares compounds with NPY-Y1 antag; HEK293 NPY-Y2 CNG membrane potential fluorescence, antagonism; cells given NPY, then isoproterenol; inhibition, % at 3.6 µM; hit rate 28% among 1,200;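 also: 0% = DMSO with agonist challenge and 100% = reference antagonist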
* = called active by the depositor; / = no result shown. In the library only some 2.8% were active in any assay of this set; here they are far more common. Rule as the data show it, unless noted: active = inhibition above about 17%; inactive = the rest.

SMILES | NPY-Y1 antag | NPY Y2 blocker | NPY1 pot ag | NPY-Y2 PAM-ag | EP2 antag | EP2 modulator | NPY1 antag conf | NPY-Y2 antag ct
COc1ccc(Cl)cc1NC(=O)C1CCCN1C(=O)Nc1cccc(C(C)=O)c1 (configuration not stated) | / | / | / | / | 10 | -30 | / | /
CC[C@H](Cn1nc(-c2ccoc2C)oc1=O)NC(=O)C1CCCCC1 | / | / | / | / | 6 | 17 | / | /
COc1cccc(NC(=O)CSc2nc(C(C)(C)C)nc3ccccc23)c1 | / | / | / | / | 3 | -1 | / | /
O=C(c1cnccn1)N(Cc1ccco1)C1(C(=O)NC2CCCCC2)CCCCC1 | 31* | 15 | 13 | 9 | 8 | 1 | 27* | 12
COc1ccc(N2CCN(c3oc(-c4ccco4)nc3C#N)CC2)cc1 | 22* | 7 | -49 | -16 | 6 | 10 | 6 | 7
Cc1nn(C)c(C(=O)Nc2ccc(Cn3cccn3)cc2)c1[N+](=O)[O-] | 25* | 0 | 10 | -11 | / | 16 | -1 | 0
Cc1ccc(CNC(=O)CN2C(=O)C3(OCCCO3)c3ccccc32)cc1 | 1 | 2 | 20 | 3 | 10 | 15 | / | /
O=C(/C=C/c1ccccc1)NCCSCc1ccc(Cl)cc1 | 21* | 13 | -43 | -35 | 4 | -74 | 6 | 10
CS(=O)(=O)N(CC(=O)NCc1ccc2c(c1)OCO2)c1cccc(Cl)c1Cl | / | / | / | / | 7 | -6 | / | /
CCOC(=O)c1ccc(Nc2ncnc3ccc(C)cc23)cc1 | 45* | 2 | -8 | -9 | 13 | 22 | 0 | 5
CCN(Cc1ccccc1)C(=O)c1nn(-c2ccc(OC)cc2)c(=O)c2c1c1ccccc1n2C | 38* | / | -36 | -9 | 9 | -14 | 43* | 24*
O=C(NCC(c1cccnc1)N1CCN(c2ccc(F)cc2)CC1)C1CCCCC1 (configuration not stated) | 66* | 2 | -4 | -3 | 15 | 11 | 2 | 2
COc1ccc(S(=O)(=O)N2CCC(C(=O)Nc3ccc(C)cc3C)CC2)cc1C | / | / | / | / | 8 | -33 | / | /
CCCCCCCC[n+]1cccc2c3ccccc3ccc21 | 51* | / | -18 | -6 | 8 | -68 | 43* | 26*
COc1ccc2nc3cc(Cl)ccc3c(C#N)c2c1 | / | / | -5 | -3 | 4 | -1 | / | /
CCOC(=O)C1(CCc2ccccc2)CCN(Cc2c(O)cccc2OC)CC1 | 33* | / | -33 | -11 | 7 | 26 | 27* | 25*
COc1ccc(C)cc1NC(=O)c1cc2c(s1)CCC2 | 18 | 10 | -20 | -7 | 8 | 1 | / | /
CC1(C)CC(N(Cc2ccc3c(c2)CCO3)Cc2ccccn2)CC(C)(C)N1 | / | / | / | / | 5 | -37 | / | /
COc1ccc(-c2cc(C(F)(F)F)n3nc(C(=O)NCc4ccco4)cc3n2)cc1 | 24* | 3 | -34 | -16 | -7 | 20 | 6 | 6
CC(C)[C@@H](Cn1nc(-c2cccs2)ccc1=O)NC(=O)C1CCC1 | / | / | / | / | / | -9 | / | /
COc1ccc(OC)c(C2=Nn3c(nnc3-c3cc(OC)c(OC)c(OC)c3)SC2)c1 | 27* | 6 | -34 | -14 | 4 | -24 | 24* | 29*
Cc1cc(-c2cncnc2C2CCN(C(=O)Cn3cnc4ccccc43)CC2)on1 | / | / | / | / | / | -59 | / | /
Cc1ccc(NC(=S)N(Cc2ccco2)Cc2cc3ccc(C)c(C)c3[nH]c2=O)c(C)c1 | / | / | / | / | 16 | -7 | / | /
Cc1ccc2cc(C#N)c(N3CCN(C(=O)c4ccccc4)CC3)nc2c1C | / | / | / | / | 9 | -63 | / | /
Cc1oc(-c2ccc(Cl)cc2)nc1CN1CCC(C(=O)NCCCN2CCOCC2)CC1 | 23* | 7 | -38 | 3 | 2 | 18 | 4 | 8
C=CCNC(=O)c1onc(CSc2cccc3ccccc23)c1C(=O)O | 12 | 8 | -11 | -31 | 8 | 16 | / | /
CCOC(=O)c1c(NC(=O)CSc2nnc(C)s2)sc2c1CCC(CC)C2 (configuration not stated) | 34* | 10 | -58 | -23 | 7 | 45 | 15 | 18*
